The record followed here is the EternaBench riboswitch data.

The test system of this series is MS2 coat protein. The series can be described thus: apparent Kd, MS2 coat protein; higher = weaker binding; RNA-MaP array; FMN 200 µM where present. An outline of the steps:
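The apparent Kd comes from binding curves fitted cluster by cluster, filtered, and summarised as a median. Those curves followed SNAP-549-labelled MS2 coat protein from 0.7 or 1.5 nM, doubling to 3 µM, on Illumina sequencing-chip clusters where stalled E. coli RNA polymerase had transcribed the designs, without and then with constant ligand. The buffer was 100 mM Tris-HCl pH 7.5, 80 mM KCl, 4 mM MgCl2, BSA, DTT, yeast tRNA and Tween-20, and green signal was normalised to red-channel RNA signal and control-cluster median Fmax.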

Setting [1] is: designed as: ON switch for flavin mononucleotide, no ligand.
[2] abbreviates: ligand present: flavin mononucleotide, designed as: ON switch for flavin mononucleotide.
Where [3] appears, read: designed as: OFF switch for flavin mononucleotide, no ligand.
[4] abbreviates: ligand present: flavin mononucleotide, designed as: OFF switch for flavin mononucleotide.

Turning to “GUUUGUUAUUAGAAGGUGCCAGCGAGAGCUGCAACAUGAGGAUCACCCAUGUGUCGGUGACGACGCAAGGAUAUGGUGGUGGAU”, the apparent Kd (usually the concentration giving half-maximal binding under the conditions of the assay) reads like this: under setting [1], 402 nM; under setting [2], 193 nM.

With “CAACGUACCAGAGGAUAUGAUUGUGGGUAAAGAGCGCUCAGGUGGCUACAUGAGGAUCACCCAUGUCAGAAGGCUGGAGUUCAA”, the “apparent Kd” value under setting [3] stood at 114 nM and the “apparent Kd” value under setting [4] came out at 59.6 nM.

For “AUUAUACAUGAGGAUCACCCAUGUAAUUAAUUAAUUAAGAUCAAGGAUAUCAGCUCGAUUAGAGCUGAGAAGGUGAUCACAUGU”, the “apparent Kd” value turned out to be 402 nM under setting [1] and 292 nM under setting [2].

Regarding “UUGCUCGUGUGAGGAUAUGCCGCCGUUUCGGCUGCAGAAGGUACUCUGUUACAUGAGGAUCACCCAUGUCUCUGUUGUUUCGUG”, the “apparent Kd” value under setting [1] amounted to 39 nM and the “apparent Kd” value under setting [2] is 47.5 nM.

Take “GGAUAGGACAGAGGAUAUACGUGCUAGAGAUACUCGCAAAAUUUCCUCACAUGAGGAUCACCCAUGUAGAAGGCUGUCCUAUCG”: the “apparent Kd” value reads like this: under setting [3], 93 nM; under setting [4], 436 nM.

Consider “ACAUGAGGAUCACCCAUGUAUACAUAGGAUAUUGGUGAUCAGGGAUGUUUUACAGGAUAUGUCUGCGAGAAGGAUGCAAGUACA”, for which the “apparent Kd” value stood at 352 nM under setting [1] and 151 nM under setting [2].

For the sequence “CACGGAUAGUAGAAGGGUGACAUGAGGAUCACCCAUGUACUUAUUUAUUUAUUACUAUUUCAUACACAGGAUAUACUAUCCGUG”, the “apparent Kd” value worked out at 652 nM under setting [1] and 176 nM under setting [2].

Turning to “GUGUACAUAUCAGGAUAUCAUCGAGUGGAUUAACACAGUGAUUACAUGAGGAUCACCCAUGUGCUUGAGAAGGGAUUACAAUGU”, the “apparent Kd” value runs as follows: under setting [3], 19.3 nM; under setting [4], 16.4 nM.

“AUAUCCGAAGCAGGAUAUCGGCAAGGUGUCGAGGUAGAGCGUACUCACAUGAGGAUCACCCAUGUCGAGAAGGGCUACAGGAUG”: the “apparent Kd” value under setting [3] stood at 16.8 nM and the “apparent Kd” value under setting [4] is 72.4 nM.

Turning to “UAAACACCCUCAUGUGCCUGAGGACAUGAGGAUCACCCAUGUGAGGAUAUAGCCAUUAAAUCUAACUAGAAGGUAUAGGAAAUC”, the “apparent Kd” value came to 651 nM under setting [3] and 190 nM under setting [4].

For the sequence “UUCGUGCAGCUUUGCUGUACGAGUACAUGAGGAUCACCCAUGUAGGAUAUGGUACGCUUUGCGUGCUAGAAGGAUAUGUGUAGC”, the “apparent Kd” value is 33 nM under setting [3] and 37 nM under setting [4].

In the case of “CUUUCGUGAGGAUAUGUGGCUUCGAACGUGAGAUCGAGGCUACAGAAGGCACAUGAGGAUCACCCAUGUUCCUC”, the “apparent Kd” value was 34.3 nM under setting [3] and 395 nM under setting [4].

Take “CCGGUUUAUGGAGGAUAUGGAGCCUUAUUGGCUCCAGAAGGCUAAUAACAUGAGGAUCACCCAUGUCGGCGGUCUAAUGACCGA”: the “apparent Kd” value turned out to be 33.1 nM under setting [1] and 20.6 nM under setting [2].

As to “UAGGUUUGUAGUUACAUCCCUACACAGGAUAUAGGUAGUUACAUGAGGAUCACCCAUGUUCGAACUUAGAAGGGUGGAUCGUUG”, the “apparent Kd” value under setting [1] was 48 nM and the “apparent Kd” value under setting [2] was determined as 10.3 nM.

For “AGGACGAGGCAGAAGGGACAUGAGGAUCACCCAUGUACCGUGGUUCAGCAGUCAGGAUAUGCCGUACGUAAACAUAUCGUAAGA”, the “apparent Kd” value reads like this: under setting [3], 10.3 nM; under setting [4], 71 nM.

Regarding “ACAUGAGGAUCACCCAUGUUGAAUGAGGAUAUUUGACUGCGCAUGAGGUUCUCCCAUGUUCAACCGGAGAAGGUAUUAAUAAUU”, the “apparent Kd” value runs as follows: under setting [1], 267 nM; under setting [2], 160 nM.

“GUUGCUACUGAGGAUAUUAUUUUAUUCGACUGAUAAGAAGGCAGUACAUGAGGAUCACCCAUGUGGGUAGCCAG”: the “apparent Kd” value was found to be 23.8 nM under setting [3] and 67.8 nM under setting [4].

With “AAACACGGACAUGAGGAUCACCCAUGUGGCGAAAGCCUUGGGAGAAGGCAGUAUGCAAAGCAUUCUGAGGAUAUCCAUACCGUG”, the “apparent Kd” value is, setting by setting: under setting [1], 18.4 nM; under setting [2], 6.63 nM.

Turning to “GCAUGUUGGUAGGAUAUGCAGCGAAAACCGCGAGUAGAAGGAUUGACAUGAGGAUCACCCAUGUGAACCUAAGG”, the “apparent Kd” value runs as follows: under setting [3], 27.1 nM; under setting [4], 59.2 nM.

For the sequence “GGGUAACAUGAGGAUCACCCAUGUGAGGAUAUCCUAGGGAUGGAAGCUCGGCCAACCAGGAGAAGGUACUAAAG”, the “apparent Kd” value is, setting by setting: under setting [3], 73.9 nM; under setting [4], 131 nM.

Turning to “AAAGUACAUGAGGAUCACCCAUGUUGGAACAAAGCAGGAUAUGUACAAAAGGAAAUAAAUACAGAAGGGCUAAGAA”, the “apparent Kd” value runs as follows: under setting [1], 36.5 nM; under setting [2], 21.2 nM.

As for “AUCAUACAUGAGGAUCACCCAUGUUCCGGCAGGUCAGGAUAUAAAUCGAAUGAGUUCUAGUUAGAAGGGACAUCUA”, the “apparent Kd” value runs as follows: under setting [1], 49.3 nM; under setting [2], 39.2 nM.

For the sequence “UUGGGACUAUCAGGAUAUGGUGUAGCCUAGUAAAGGACAUGAGGAUCACCCAUGUACCAUUGGUACCAGAAGGGAUGAUCCUAC”, the “apparent Kd” value is, setting by setting: under setting [1], 173 nM; under setting [2], 46 nM.

Regarding “GCUGUCGCAUGAGGAUAUGGUCAGCUUUGCUGACCAGAAGGCAUGUCAAUAGACAUGAGGAUCACCCAUGUGGUUAGGGCGGCU”, the “apparent Kd” value runs as follows: under setting [1], 1030 nM; under setting [2], 93.5 nM.

Regarding “GAUUGACGACAAUUACAUGAGGAUCACCCAUGUUGUAGUAUGCAGGAUAUGUGGUAUAUUAUUUAACAGAAGGGCAAUAAUUUU”, the “apparent Kd” value by setting is: under setting [1], 81 nM; under setting [2], 42.4 nM.

As for “GUGGAGGGUUGAGGAUAUUGAAUACAUAUGUUUAACAUGAGGAUCACCCAUGUGGGUUGCGGUAUCGAGAAGGUAAAUUGCUGG”, the “apparent Kd” value was 97.2 nM under setting [1] and 109 nM under setting [2].

In the case of “UCCACUGCUGAGAAGGGAUACGUGUGGUUCGCAUCAGGAUAUCGAUACAGUGCAGCAUGAGGACAUGAGGAUCACCCAUGUAUU”, the “apparent Kd” value under setting [1] is 24.6 nM and the “apparent Kd” value under setting [2] amounted to 13.4 nM.

On to “AACGCGUCAGGAUAUGCCAUAAAUUACCUAAUACAACCAUAGCAGAAGGGACAUGAGGAUCACCCAUGUAAAUA”, for which the “apparent Kd” value is 32.1 nM under setting [3] and 25.2 nM under setting [4].

On to “AGGUGACAUGAGGAUCACCCAUGUCAGGAUAUAUACACCGCCGGCGUGAAGCCGGCGGAUAGAAGGGACAAAAU”, for which the “apparent Kd” value runs as follows: under setting [3], 17.1 nM; under setting [4], 21.3 nM.

For the sequence “ACGAGCAAGAUUAUUAUGAAUAAACAUGAGGAUCACCCAUGUAAGGAUAUGCAGUGGAAUACACUGCAGAAGGUACAUAGCUCG”, the “apparent Kd” value reads like this: under setting [3], 11.3 nM; under setting [4], 44.2 nM.

As to “ACUAAGGAGGUAGGAUAUUGUGUGGUGGCCGGGCUCCCACGGCGAGCGGCACAAGAAGGAUCCCUACAUGAGGAUCACCCAUGU”, the “apparent Kd” value came out at 24 nM under setting [1] and 16.4 nM under setting [2].

In the case of “UUGUCUCAUGAGAAGGACAUGAGGAUCACCCAUGUAGGAUAUCAUGGGUCAGUGGAAUUGAAUCUUCGGAUUCAAUAACUCUAC”, the “apparent Kd” value was found to be 15 nM under setting [1] and 7 nM under setting [2].

For the sequence “CCGAAUAAGCAGGAUAUCGAAUCGGAAACGAUUCGAGAAGGGUUAACAUGAGGAUCACCCAUGUUCCUUAACGG”, the “apparent Kd” value by setting is: under setting [3], 20.3 nM; under setting [4], 22.2 nM.

Consider “UGUCGGAGCAGAGGAUAUUACAUGAGGAUCACCCAUGUAUGAACCGAUAGCUGGAAACAGCAAUGUAAGAAGGCUGCUCCGACA”, for which the “apparent Kd” value reads like this: under setting [3], 19 nM; under setting [4], 258 nM.

As for “UGUAGUUCAGGAUAUGAUGUUUAAAACAUGAGGAUCACCCAUGUAGAUCCUGAAUUAACAUCAGAAGGGAAUAUUU”, the “apparent Kd” value runs as follows: under setting [3], 17.9 nM; under setting [4], 46.2 nM.

For the sequence “UCAAAGAGAUCGAACGGGAGGCGUAAGGAUAUGCACAUGAGGAUCACCCAUGUCUACGAAAGUAGGCAGAAGGUACGCGGGAUU”, the “apparent Kd” value worked out at 253 nM under setting [1] and 30.6 nM under setting [2].

As for “AUCACAGCCACAGGAUAUCCACAUGAGGAUCACCCAUGUUACCGAAGGGUAGGAGAAGGGUGGCGCUCGUUGCGGACGAUGAAU”, the “apparent Kd” value by setting is: under setting [1], 121 nM; under setting [2], 15.1 nM.

Take “UGGUACAUGGGAGGAUAUCAUGUGGACACAUGAGGAUCACCCAUGUCGAUGGAGACAUCGGAGAUUGAGAAGGCCCAUGUACCU”: the “apparent Kd” value runs as follows: under setting [1], 390 nM; under setting [2], 12.7 nM.

Take “AUAUAAAAUAUAGGAUAUGGAAACAUGAGGAUCACCCAUGUAUGAUAAGAUAAAUUAUGAUAUAGCCAGAAGGAUACAAUAUAA”: the “apparent Kd” value runs as follows: under setting [1], 31.3 nM; under setting [2], 38.3 nM.

As to “CUCUUGUCAGGAUAUUAUGGACGAAGGCAGGGCCGCGUCAGUGAGAAGGGACAUGAGGAUCACCCAUGUAAAAU”, the “apparent Kd” value runs as follows: under setting [3], 97.8 nM; under setting [4], 74.6 nM.

For the sequence “GGUUGACAAAGUCAACCAAAUCGAACAUGAGGAUCACCCAUGUAGGAUAUGCUACUCAAAGAGUAGCAGAAGGACAUGUGCUUU”, the “apparent Kd” value turned out to be 40.7 nM under setting [3] and 227 nM under setting [4].

On to “GUGUCCUUAGGAUAUGUUGAGUUAUACAUGAGGAUCACCCAUGUUCCUCGGUAUUGGUCCAUAGAAGGAAGGUUGC”, for which the “apparent Kd” value runs as follows: under setting [3], 346 nM; under setting [4], 337 nM.

As to “GUCAGCUCGUGAGGAUAUACAUGUGCUGGAAACAGCACUAAAGAUUUCACAUGAGGAUCACCCAUGUAGAAGGCACGAGCUGAU”, the “apparent Kd” value reads like this: under setting [3], 16.1 nM; under setting [4], 38 nM.

For the sequence “CCAUUUCAGUAAGGAUAUAUAAACAUGACGAUACAUGAGGAUCACCCAUGUGUAGAAGGUACUAAUACAUAUAAUGCAAUGCUC”, the “apparent Kd” value was found to be 20.4 nM under setting [3] and 17.2 nM under setting [4].

In the case of “AUGCGUCGAGAGGAUAUUUGCGAGGUGACCAGCAAAGAAGGUUCGACAUGAGGAUCACCCAUGUCCAGCAUUUG”, the “apparent Kd” value reads like this: under setting [3], 34.2 nM; under setting [4], 72.8 nM.

For the sequence “GUGUAGGGAGGAUAUACAUGAGGAUCACCCAUGUGAAUAAGAUAGAAUAAGAUAAAGUGUAGAAGGUCUAGUGU”, the “apparent Kd” value is, setting by setting: under setting [3], 66 nM; under setting [4], 51.9 nM.

Consider “AGAAAACAUGAGGAUCACCCAUGUGAGGAUAUCGAUGUCCAGGGCCUGGUGCGGGACUCGAGAAGGCACUGGGA”, for which the “apparent Kd” value is 59.9 nM under setting [3] and 86.9 nM under setting [4].

Consider “UCUCGACAUGAGGAUCACCCAUGUCAGGAUAUUGUAUUGGAGGUUUUUUACCUUAUGGCAAGAAGGGAUGUGUG”, for which the “apparent Kd” value runs as follows: under setting [3], 20.6 nM; under setting [4], 21.6 nM.
